Source: ChEMBL document CHEMBL1140454, “Conformationally constrained analogues of 2-arachidonoylglycerol” (Bioorg Med Chem Lett, 2007)

Assays:
Cannabinoid receptor 2 = Cannabinoid receptor 2 (Mus musculus, UniProt P47936); assay: Displacement of [3H]CP-55940 from mouse spleen CB2 receptor; assay type: tissue-based
Procedure, shortened: (§1)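 Competition-equilibrium binding against [3H]CP55940, using rat brain membranes for CB1 and mouse spleen membranes for CB2. Some CB1 runs used membranes pretreated with PMSF. IC50 came from nonlinear regression and Ki was calculated from IC50. Points were run in duplicate, with values from single experiments.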

[1] = molecular target: T1, Fatty-acid amide hydrolase 1 (Rattus norvegicus) (UniProt P97612); assay: Activity of partially purified Sprague-Dawley rat FAAH assessed as substrate hydrolysis
T1 sequence (whole entry): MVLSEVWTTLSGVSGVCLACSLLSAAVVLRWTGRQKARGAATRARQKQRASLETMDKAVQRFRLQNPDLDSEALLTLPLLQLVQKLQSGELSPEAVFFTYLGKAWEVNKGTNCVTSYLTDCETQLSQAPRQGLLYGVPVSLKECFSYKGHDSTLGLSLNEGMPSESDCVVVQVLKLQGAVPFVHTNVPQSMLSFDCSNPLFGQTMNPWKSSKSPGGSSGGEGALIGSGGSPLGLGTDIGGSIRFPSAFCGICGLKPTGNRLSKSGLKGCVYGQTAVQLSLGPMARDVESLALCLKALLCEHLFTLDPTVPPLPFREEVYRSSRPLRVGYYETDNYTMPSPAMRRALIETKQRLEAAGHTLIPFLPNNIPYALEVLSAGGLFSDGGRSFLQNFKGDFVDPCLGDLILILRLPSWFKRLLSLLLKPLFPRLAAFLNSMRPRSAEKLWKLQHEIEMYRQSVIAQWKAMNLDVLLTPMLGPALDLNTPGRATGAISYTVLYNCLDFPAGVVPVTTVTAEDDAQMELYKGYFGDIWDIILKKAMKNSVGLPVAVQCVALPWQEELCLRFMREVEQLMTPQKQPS

[2] = molecular target: T2, Monoglyceride lipase (Rattus norvegicus) (UniProt Q8R431); assay: Activity of partially purified Sprague-Dawley rat MGL assessed as substrate hydrolysis
T2 sequence (whole entry): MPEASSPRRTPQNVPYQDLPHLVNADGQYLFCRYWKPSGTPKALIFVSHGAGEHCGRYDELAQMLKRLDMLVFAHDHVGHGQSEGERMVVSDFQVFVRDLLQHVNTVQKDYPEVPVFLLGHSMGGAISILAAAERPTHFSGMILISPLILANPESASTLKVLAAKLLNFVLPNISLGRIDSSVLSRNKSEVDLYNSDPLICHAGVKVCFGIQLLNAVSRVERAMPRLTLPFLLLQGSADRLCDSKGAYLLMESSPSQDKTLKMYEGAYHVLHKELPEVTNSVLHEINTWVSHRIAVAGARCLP

Cannabinoid receptor 1 = Cannabinoid receptor 1 (Rattus norvegicus, UniProt P20272); assay: Displacement of [3H]CP-55940 from rat brain CB1 receptor; procedure, shortened: as §1
Chain of Cannabinoid receptor 1 (P20272 whole entry): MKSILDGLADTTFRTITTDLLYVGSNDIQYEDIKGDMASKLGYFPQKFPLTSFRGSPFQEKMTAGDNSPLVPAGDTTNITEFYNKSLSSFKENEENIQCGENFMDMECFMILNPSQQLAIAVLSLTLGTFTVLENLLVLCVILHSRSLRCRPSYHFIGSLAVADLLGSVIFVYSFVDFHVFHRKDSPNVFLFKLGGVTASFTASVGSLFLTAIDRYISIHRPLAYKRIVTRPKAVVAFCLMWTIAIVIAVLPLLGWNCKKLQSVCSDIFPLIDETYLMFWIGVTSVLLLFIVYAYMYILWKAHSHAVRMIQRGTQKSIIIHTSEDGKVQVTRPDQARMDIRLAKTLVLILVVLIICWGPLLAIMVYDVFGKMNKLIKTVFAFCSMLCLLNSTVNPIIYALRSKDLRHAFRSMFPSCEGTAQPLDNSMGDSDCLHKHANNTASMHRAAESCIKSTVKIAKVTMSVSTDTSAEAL

Chain of Cannabinoid receptor 2 (P47936 whole entry): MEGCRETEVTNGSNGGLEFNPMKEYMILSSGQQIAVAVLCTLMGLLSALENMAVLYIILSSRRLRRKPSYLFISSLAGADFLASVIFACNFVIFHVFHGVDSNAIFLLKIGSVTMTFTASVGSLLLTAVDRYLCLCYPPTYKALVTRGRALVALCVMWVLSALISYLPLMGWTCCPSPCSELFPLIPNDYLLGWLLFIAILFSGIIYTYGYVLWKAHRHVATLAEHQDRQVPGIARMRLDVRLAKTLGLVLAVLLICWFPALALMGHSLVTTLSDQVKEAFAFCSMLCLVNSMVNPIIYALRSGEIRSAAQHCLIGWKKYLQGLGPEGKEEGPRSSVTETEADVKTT

SMILES | Ki (Cannabinoid receptor 2) [µM] | hydrolysis [1] [%] | hydrolysis [2] [%] | Ki (Cannabinoid receptor 1) [µM]
CCCCC/C=C\C/C=C\C/C=C\C/C=C\CCCC(=O)OC1C(=O)CCCC1O (racemic; form 1) [listing 1 of 2 here] | 0.41 | – | – | –
CCCCC/C=C\C/C=C\C/C=C\C/C=C\CCCC(=O)OC1C(O)CCCC1O (single isomer, unassigned; (-)) [listing 1 of 2 here] | – | 88 | 13 | –
CCCCC/C=C\C/C=C\C/C=C\C/C=C\CCCC(=O)OC1C(O)CCCC1O (racemic) | – | 100 | 1 | –
CCCCC/C=C\C/C=C\C/C=C\C/C=C\CCCC(=O)OC1C(O)CCCC1O (single isomer, unassigned; (+)) [listing 1 of 2 here] | – | 88 | 10 | –
CCCCC/C=C\C/C=C\C/C=C\C/C=C\CCCC(=O)OC1C(O)CCCC1O (single isomer, unassigned; (-)) [listing 2 of 2 here] | 1.2 | – | – | 0.77
CCCCC/C=C\C/C=C\C/C=C\C/C=C\CCCC(=O)OC1C(=O)CCCC1O (racemic; form 1) [listing 2 of 2 here] | – | 91 | 48 | –
CCCCC/C=C\C/C=C\C/C=C\C/C=C\CCCC(=O)OC1C(=O)CCCC1O (racemic; form 2) | – | 100 | 8 | –
CCCCC/C=C\C/C=C\C/C=C\C/C=C\CCCC(=O)OC1C(O)CCCC1O (single isomer, unassigned; (+)) [listing 2 of 2 here] | 0.37 | – | – | 0.36
CCCCC/C=C\C/C=C\C/C=C\C/C=C\CCCC(=O)O[C@H]1[C@H](O)CCC[C@@H]1O | – | 78 | 19 | –
CCCCC/C=C\C/C=C\C/C=C\C/C=C\CCCC(=O)O[C@@H]1[C@H](O)CCC[C@@H]1O | – | 2 | 2 | –
CCCCC/C=C\C/C=C\C/C=C\C/C=C\CCCC(=O)OC(CO)CO | – | 100 | 74 | –
